Assay results published in publication PMC3607822 (The Journal of General Physiology, 2013).
Residue numbers refer to the chain shown, from its start.

Columns and labels:
[1] = target: T1, CNGA3 RR-EE (R643E, R646E) channels (Homo sapiens, UniProt Q16281, R643E/R646E); experiment: Inside-out patch clamp, CNGA3 RR-EE; format: biochemical
T1 sequence (Q16281 1-694 R643E/R646E): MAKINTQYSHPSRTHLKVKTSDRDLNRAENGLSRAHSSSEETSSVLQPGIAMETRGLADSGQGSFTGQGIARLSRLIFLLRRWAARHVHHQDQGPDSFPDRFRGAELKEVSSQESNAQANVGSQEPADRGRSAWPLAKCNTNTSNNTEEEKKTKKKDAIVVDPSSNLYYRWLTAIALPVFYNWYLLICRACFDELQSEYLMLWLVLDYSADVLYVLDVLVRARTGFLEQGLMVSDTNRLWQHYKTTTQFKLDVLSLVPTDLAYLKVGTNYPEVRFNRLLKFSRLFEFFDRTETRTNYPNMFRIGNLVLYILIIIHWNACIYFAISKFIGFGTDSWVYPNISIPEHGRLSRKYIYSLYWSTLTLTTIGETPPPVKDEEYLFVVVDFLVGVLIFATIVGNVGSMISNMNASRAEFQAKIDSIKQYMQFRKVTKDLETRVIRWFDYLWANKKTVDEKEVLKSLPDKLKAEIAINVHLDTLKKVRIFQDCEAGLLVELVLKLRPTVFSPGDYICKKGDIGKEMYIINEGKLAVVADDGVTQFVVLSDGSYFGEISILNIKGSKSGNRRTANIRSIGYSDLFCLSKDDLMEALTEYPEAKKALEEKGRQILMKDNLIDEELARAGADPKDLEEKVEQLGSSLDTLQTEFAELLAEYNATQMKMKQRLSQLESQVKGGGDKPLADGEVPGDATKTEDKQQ

[2] = target: T2, A3-N7R-A,RR-QQ+B3 channels (Homo sapiens, UniProt Q16281+Q9NQW8, R101A/R103A/R643Q/R646Q/R72A/R75A/R81A/R82A/R86A); experiment: Inside-out patch clamp, A3-N7R-A,RR-QQ+B3; format: biochemical
T2 sequence (Q16281 1-694 R72A/R75A/R81A/R82A/R86A/R101A/R103A/R643Q/R646Q): T1 sequence (Q16281 1-694 R643E/R646E) with R72A, R75A, R81A, R82A, R86A, R101A, R103A, E643Q, E646Q
T2 sequence (Q9NQW8 1-809): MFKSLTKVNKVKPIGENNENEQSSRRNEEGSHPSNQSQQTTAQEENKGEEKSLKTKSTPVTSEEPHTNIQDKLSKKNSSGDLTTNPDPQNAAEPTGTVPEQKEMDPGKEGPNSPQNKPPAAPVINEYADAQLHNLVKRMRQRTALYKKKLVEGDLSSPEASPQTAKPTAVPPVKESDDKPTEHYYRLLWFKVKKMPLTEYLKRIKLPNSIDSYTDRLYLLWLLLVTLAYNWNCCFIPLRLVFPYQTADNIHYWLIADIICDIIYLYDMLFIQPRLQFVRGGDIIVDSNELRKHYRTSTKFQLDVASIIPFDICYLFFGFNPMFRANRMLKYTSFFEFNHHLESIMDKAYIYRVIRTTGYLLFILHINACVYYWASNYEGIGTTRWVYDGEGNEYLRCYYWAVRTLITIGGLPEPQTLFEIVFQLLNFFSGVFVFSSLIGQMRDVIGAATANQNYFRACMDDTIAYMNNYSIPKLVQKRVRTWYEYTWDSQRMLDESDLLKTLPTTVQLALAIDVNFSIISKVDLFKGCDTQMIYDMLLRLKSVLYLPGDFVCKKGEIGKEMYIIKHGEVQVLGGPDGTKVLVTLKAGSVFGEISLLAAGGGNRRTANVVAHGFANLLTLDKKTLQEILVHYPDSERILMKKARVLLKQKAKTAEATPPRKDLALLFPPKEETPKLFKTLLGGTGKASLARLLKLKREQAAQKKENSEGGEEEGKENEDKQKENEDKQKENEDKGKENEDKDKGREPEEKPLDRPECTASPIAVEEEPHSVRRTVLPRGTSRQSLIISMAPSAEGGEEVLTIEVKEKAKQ
In short: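 Subunit cRNAs (~20 ng, B in excess over A) injected into stage IV Xenopus oocytes; inside-out patches 2–7 d later, 20–22°C, symmetric 130 mM NaCl, 0.2 mM EDTA, 3 mM Hepes pH 7.2. Heteromer formation checked by 25 µM l-cis-diltiazem with 1 mM cGMP. diC8 phosphoinositides applied intracellularly in phosphatase-inhibitor cocktail. cGMP dose–response at +80 mV, leak-subtracted, Hill fit before/after for K1/2; mean ± SEM.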

GST fusion A3C7K/R-A = GST fusion A3C7K/R-A (Homo sapiens, UniProt Q16281, K624A/K629A/K657A/K659A/R643A/R646A/R661A); experiment: In vitro PIP3-agarose bead pull-down, A3C7K/R-A; format: binding; conditions: PIP3-agarose beads, anti-GST immunoblot; compared with A3C
In short: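 Recombinant GST fusions of channel fragments expressed in E. coli and purified; soluble fraction kept after 20,000 g, 4°C, 30 min. Protein (2 µg/ml) rocked with PIP3- or control agarose beads, 2 h, 4°C, in 10 mM Hepes pH 7.4, 50 mM NaCl, 2 mM EDTA, 0.25% Triton X-100, 0.25% NP-40. Five washes, elution in sample buffer, reducing SDS gel, anti-GST (1:2,000, overnight) immunoblot, chemiluminescence; […].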

Chain of GST fusion A3C7K/R-A (Q16281 612-694 K624A/K629A/R643A/R646A/K657A/K659A/R661A): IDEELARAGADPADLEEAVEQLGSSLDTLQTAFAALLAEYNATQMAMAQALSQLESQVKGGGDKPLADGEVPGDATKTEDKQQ

| Hill coefficient ([1]; cGMP activation) | EC50 ([1]; read-out: K1/2 cGMP, +80 mV, no PIPn) | Po max cGMP ([1]; saturating cGMP) | regulation of apparent cGMP affinity ([2]; 10 µM PIP2 or 1 µM PIP3) | percent change in K1/2 cGMP caused by PIP3 ([2]; 10 µM PIP3) | in vitro PIP3 binding (GST fusion A3C7K/R-A) | Compound |
| --- | --- | --- | --- | --- | --- | --- |
| 1.95 ± 0.05 (4) | 8.29 ± 0.47 µM | 0.93 ± 0.03 (4) |  |  |  | Nc1nc2c(ncn2[C@@H]2O[C@@H]3COP(=O)(O)O[C@H]3[C@H]2O)c(=O)[nH]1 [cGMP, cyclic guanosine monophosphate] |
|  |  |  | insensitive to regulation | 2 ± 8% | attenuated binding to PIP3 beads | phosphatidylinositol (3,4,5)-trisphosphate [PIP3] |
